Data published in ChEMBL document CHEMBL1130080, “Structure-activity relationships of diverse Annonaceous acetogenins against multidrug resistant human mammary adenocarcinoma (MCF-7/Adr) cells” (J Med Chem, 1997).
Converted amounts (≈) assume the structure as drawn.

What was measured:
NCI/ADR-RES = test: Cytotoxicity against MCF-7/Adr cells.; type: functional, cell-based, Homo sapiens
Summary of the method: (§1)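 MCF-7/Adr cells kept in RPMI with 10% heat-inactivated FCS and 1% pen/strep, plated at 15 000 cells/mL on poly(D-lysine)-coated plates, left overnight at 37 °C. Day 1: compound added in 95% ethanol (1% by volume). Incubated 6 more days, growth read by BCA protein assay (A570), normalized to vehicle wells, n = 4. IC50 from linear regression through three points spanning 50%; R value from that regression.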

[1] = Statistical significance of IC 50 values; Expressed as R value; type: ADME; summary of the method: as §1
[2] = Bullaticin index relates the IC50 values by normalizing to the value of bullatacin for easy comparison.; type: ADME
Summary of the method: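 Index is IC50 of each compound divided by bullatacin's IC50, from the same 6-day BCA protein growth assay in MCF-7/Adr cells, n = 4.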

Structure (SMILES) | IC50 (NCI/ADR-RES) [µg/mL] | Activity [1] | Bullatacin index [2]
CCCCCCCCCCCC[C@@H](O)[C@H](O)CC[C@H](O)[C@@H]1CC[C@@H](CCC[C@H](O)[C@@H](O)CC[C@@H](O)CC2=C[C@H](C)OC2=O)O1 | > 1 |  | 
CCCCCCCCCCCC[C@@H](O)[C@H]1CC[C@H]([C@H]2CC[C@H]([C@H](O)CCCCCC[C@@H](O)CC3=C[C@H](C)OC3=O)O2)O1 | > 1 |  | 
CCCCCCCCCCCC[C@H](O)[C@@H](O)CC[C@H](O)[C@@H]1CC[C@@H](CCC[C@H](O)[C@@H](O)CC[C@@H](O)CC2=C[C@H](C)OC2=O)O1 | > 1 |  | 
CCCCCCCCCCCC[C@@H](O)[C@H]1CC[C@H]([C@H]2CC[C@H]([C@H](O)CC[C@H](O)CCCCCCCCC3=C[C@H](C)OC3=O)O2)O1 | 1.4 (≈ 2.2 µM) | 1 | 67.2
CCCCCCCCCCCC/C=C\CC[C@@H](O)[C@H](O)CC[C@H](O)[C@@H]1CC[C@@H](CCCCC[C@@H](O)CC2=C[C@H](C)OC2=O)O1 |  | 0.98 | 5.26
CCCCCCCCCCCC[C@@H](O)[C@H]1CC[C@H]([C@H](O)CCCC[C@H](O)CCCCC[C@@H](O)CC2=C[C@H](C)OC2=O)O1 [ANNONACIN] |  | 0.99 | 4.19
CCCCCCCCCC[C@@H](O)[C@@H]1CC[C@@H]([C@@H]2CC[C@@H]([C@H](O)CCCCCCCCCC(O)CC3=CC(C)OC3=O)O2)O1 (stereo not given in full) [BULLATACIN] | 10.8 (≈ 17.7 µM) | 0.97 | 1
CCCCCCCCCC[C@H](O)[C@H]1CC[C@H]([C@H](O)CC[C@H](O)[C@@H]2CC[C@@H](CCCCCCC[C@@H](O)CC3=C[C@H](C)OC3=O)O2)O1 [BULLATALICIN] |  | 0.98 | 4.72
COc1cccc2c1C(=O)c1c(O)c3c(c(O)c1C2=O)C[C@@](O)(C(=O)CO)C[C@@H]3O[C@H]1C[C@H](N)[C@H](O)[C@H](C)O1 [DOXORUBICIN] | 5.37 (≈ 9.88 µM) | 1 | 258.5
CCCCCCCCCCCCCC[C@@H](O)[C@H](O)CC[C@H](O)[C@@H]1CC[C@@H](CCCCC[C@@H](O)CC2=C[C@H](C)OC2=O)O1 [GIGANTETROCIN A] |  | 0.97 | 0.5
CCCCC[C@H](O)CCCC[C@H](O)[C@H]1CC[C@H]([C@H]2CC[C@H]([C@H](O)CCCCCCCCCCCCC3=C[C@H](C)OC3=O)O2)O1 [MOTRILIN] |  | 0.99 | 1.23
CCCCCCCCCCCC[C@H](O)[C@H]1CC[C@H]([C@H]2CC[C@H]([C@H](O)CCCCCCCC[C@@H](O)CC3=C[C@H](C)OC3=O)O2)O1 [SQUAMOTACIN] |  | 1 | 6.79
CCCCCCCCCC[C@@H](O)[C@@H]1CC[C@H]([C@H](O)CC[C@H](O)[C@@H]2CC[C@@H](CCCCCCC[C@@H](O)CC3=C[C@H](C)OC3=O)O2)O1 [SYLVATICIN] |  | 0.94 | 2.76
CCCCCCCCCC[C@@H](O)[C@H]1CC[C@@H]([C@H]2CC[C@H]([C@H](O)CCCCCCCCCC[C@@H](O)CC3=C[C@H](C)OC3=O)O2)O1 [TRILOBACIN] | 59.9 (≈ 96.2 µM) | 0.98 | 2.89
CC[C@]1(O)C[C@@H]2CN(CCc3c([nH]c4ccccc34)[C@@](C(=O)OC)(c3cc4c(cc3OC)N(C)[C@H]3[C@@](O)(C(=O)OC)[C@H](OC(C)=O)[C@]5(CC)C=CCN6CC[C@]43[C@@H]65)C2)C1 [VINBLASTINE] | 390 (≈ 481 µM) | 1 | 18.8
CC[C@]1(O)C[C@H]2CN(CCc3c([nH]c4ccccc34)[C@@](C(=O)OC)(c3cc4c(cc3OC)N(C=O)[C@H]3[C@@](O)(C(=O)OC)[C@H](OC(C)=O)[C@]5(CC)C=CCN6CC[C@]43[C@@H]65)C2)C1 [VINCRISTINE] | 2.93 (≈ 3.55 µM) | 1 | 141.3
